Experimental data: ChEMBL document CHEMBL5108054, “Targeting Acute Myelogenous Leukemia Using Potent Human Dihydroorotate Dehydrogenase Inhibitors Based on the 2-Hydroxypyrazolo[1,5-a]pyridine Scaffold: SAR of the Aryloxyaryl Moiety” (J Med Chem, 2022)
Active and inactive are the calls of the source. The rule behind the calls is not given here.

Assays:
[1] = Metabolic stability in rat liver microsomes assessed as retention time of hydrogenated dihydroxyl derivative metabolite by HPLC-HRMS analysis; type: ADME, Microsome
Procedure, shortened: (§1)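 Controls were heat-inactivated microsomes, no regenerating system, and drug-free blank. Samples were taken at 0, 15, 30, 60 and 120 min and quenched with cold acetonitrile. Analysis was by LC-HRMS (C18, water/acetonitrile gradient, ± ESI), with metabolites predicted by SyGMa.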

[2] = Metabolic stability in rat liver microsomes assessed as retention time of hydroxyl derivative metabolites by HPLC-HRMS analysis; type: ADME, Microsome; procedure, shortened: as §1
[3] = Metabolic stability in rat liver microsomes assessed as retention time of dihydroxyl derivative metabolite by HPLC-HRMS analysis; type: ADME, Microsome; procedure, shortened: as §1
[4] = system: Jurkat; assay: Cytotoxicity against human Jurkat T cells assessed as reduction in cell viability at 1 to 100 uM measured after 3 days by propidium iodide staining based CFSE staining; type: functional; details: dose 1-100 µM; time 3 day
[5] = system: MV4-11; assay: Induction of apoptosis in human MV4-11 cells assessed as increase in pro-apoptotic activity at 1 uM; type: functional, cell-based
[6] = system: THP-1; assay: Induction of apoptosis in human THP-1 cells assessed as increase in pro-apoptotic activity at 1 uM; type: functional, cell-based
[7] = system: THP-1; assay: Antileukemic activity against human THP-1 cells xenografted in Balb/c mouse assessed as reduction in tumor weight at 20 mg/kg, ip; type: functional, organism-based
[8] = Metabolic stability in rat liver microsomes assessed as retention time of parent compound by HPLC-HRMS analysis; type: ADME, Microsome; procedure, shortened: as §1
[9] = system: THP-1; assay: Antileukemic activity against human THP-1 cells xenografted in Balb/c mouse assessed as reduction in volume at 20 mg/kg, ip measured twice a week; type: functional, organism-based
[10] = system: THP-1; assay: Induction of apoptosis in human THP-1 cells assessed as increase in pro-apoptotic activity at 0.1 uM; type: functional, cell-based
Procedure, shortened: (§2)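 THP1 or MV4-11 cells (1 × 10^4/well) exposed to inhibitor at 0.1 or 1 μM, alone or with dipyridamole 1.0 μM and/or uridine 5 μM, for 3 days. Apoptosis was read as annexin V-FITC staining by flow cytometry. n = 3; ANOVA/Tukey.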

[11] = system: MV4-11; assay: Induction of apoptosis in human MV4-11 cells assessed as increase in pro-apoptotic activity at 0.1 uM; type: functional, cell-based; procedure, shortened: as §2

`O=C(Nc1c(F)c(F)c(-c2ccccc2)c(F)c1F)c1c(O)nn2ccccc12` gave a Retention_time [1] of 14.14 min, a Retention_time [2] of 13.41 min and a Retention_time [3] of 10.59 min.

For `Cc1cc(Oc2ccccc2)c(C(C)C)cc1NC(=O)c1c(O)nn2ccccc12`, the CC30 [4] was over 100 µM, the Activity [5] was “Active” and the Activity [6] was “Active”.

With `Cc1cc(NC(=O)c2c(O)nn3ccccc23)c(C(C)C)cc1Oc1ccccc1` the CC30 [4] was over 100 µM, the Activity [7] was “Active” and the Retention_time [8] was 17.33 min. The Activity [9] was “Active”, the Activity [10] was “Active” and the Activity [11] was “Active”.
